# Experimental data: ChEMBL document CHEMBL2062386, “Discovery of LFF571: an investigational agent for Clostridium difficile infection” (J Med Chem, 2012)
# Columns and labels:
# Assay type in all cases: functional
# [1] = Antibacterial activity against Clostridium difficile ATCC 43255 by broth microdilution method; conditions: Clostridioides difficile
# Summary of the method: (§1)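 Broth microdilution MICs were run per CLSI M07-A8 (2009). The strain panel included C. difficile ATCC 43255, E. faecalis ATCC 29212 and S. pyogenes ATCC BAA-595.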
# Escherichia coli = test: Inhibition of protein synthesis in Escherichia coli S30 extract at 2 uM after 75 mins by luciferase based luminescence assay relative to GE2270A
# Streptococcus pyogenes = test: Antibacterial activity against Streptococcus pyogenes ATCC BAA-595 by broth microdilution method; summary of the method: as §1
# Staphylococcus aureus = test: Antibacterial activity against Staphylococcus aureus A4.018 by broth microdilution method
# Enterococcus faecalis = test: Antibacterial activity against Enterococcus faecalis ATCC 29212 by broth microdilution method; summary of the method: as §1
# Enterococcus faecium = test: Antibacterial activity against Enterococcus faecium 7130724 by broth microdilution method
SMILES,MIC [1] [µg/mL],inhibition at 2 µM (Escherichia coli) [%],MIC (Streptococcus pyogenes) [µg/mL],MIC (Staphylococcus aureus) [µg/mL],MIC (Enterococcus faecalis) [µg/mL],MIC (Enterococcus faecium) [µg/mL]
CNC(=O)C[C@@H]1NC(=O)c2csc(n2)-c2ccc(-c3nc(N(CCCCC(=O)O)C(=O)OCCC(CCCCC(=O)O)C(=O)O)cs3)nc2-c2csc(n2)-c2csc(n2)[C@H]([C@@H](O)c2ccccc2)NC(=O)CNC(=O)c2nc(sc2COC)[C@H](C(C)C)NC(=O)c2nc1sc2C (stereo not given in full),0.5,50,32,16,8,16
CNC(=O)C[C@@H]1NC(=O)c2csc(n2)-c2ccc(-c3nc(N(CCCCC(=O)O)C(=O)O[C@H]4CC[C@](CCCCC(=O)O)(C(=O)O)CC4)cs3)nc2-c2csc(n2)-c2csc(n2)[C@H]([C@@H](O)c2ccccc2)NC(=O)CNC(=O)c2nc(sc2COC)[C@H](C(C)C)NC(=O)c2nc1sc2C,0.03,50,4,1,0.5,1
CNC(=O)C[C@@H]1NC(=O)c2csc(n2)-c2ccc(-c3nc(N(CCCCC(=O)O)C(=O)N[C@H]4CC[C@H](C(=O)O)CC4)cs3)nc2-c2csc(n2)-c2csc(n2)[C@H]([C@@H](O)c2ccccc2)NC(=O)CNC(=O)c2nc(sc2COC)[C@H](C(C)C)NC(=O)c2nc1sc2C,1,30,32,16,16,> 32
CNC(=O)C[C@@H]1NC(=O)c2csc(n2)-c2ccc(-c3nc(NC(=O)CC[C@@H](CC(=O)O)C(=O)O)cs3)nc2-c2csc(n2)-c2csc(n2)[C@H]([C@@H](O)c2ccccc2)NC(=O)CNC(=O)c2nc(sc2COC)[C@H](C(C)C)NC(=O)c2nc1sc2C,4,30,> 32,32,16,32
CNC(=O)C[C@@H]1NC(=O)c2csc(n2)-c2ccc(-c3nc(N(CCCCC(=O)O)C(=O)OCC4CC4C(=O)O)cs3)nc2-c2csc(n2)-c2csc(n2)[C@H]([C@@H](O)c2ccccc2)NC(=O)CNC(=O)c2nc(sc2COC)[C@H](C(C)C)NC(=O)c2nc1sc2C (stereo not given in full),0.03,67,2,0.25,0.125,0.5
CNC(=O)C[C@@H]1NC(=O)c2csc(n2)-c2ccc(-c3nc(N(CCCCC(=O)O)C(=O)O[C@]4(CCCCC(=O)O)CC[C@@H](C(=O)O)CC4)cs3)nc2-c2csc(n2)-c2csc(n2)[C@H]([C@@H](O)c2ccccc2)NC(=O)CNC(=O)c2nc(sc2COC)[C@H](C(C)C)NC(=O)c2nc1sc2C,–,50,16,8,4,8
CNC(=O)C[C@@H]1NC(=O)c2csc(n2)-c2ccc(-c3nc(N(CCCCC(=O)O)C(=O)O[C@@H]4CC[C@@H](C(=O)O)C[C@H]4CCCCC(=O)O)cs3)nc2-c2csc(n2)-c2csc(n2)[C@H]([C@@H](O)c2ccccc2)NC(=O)CNC(=O)c2nc(sc2COC)[C@H](C(C)C)NC(=O)c2nc1sc2C,0.25,50,4,8,4,4
CNC(=O)C[C@@H]1NC(=O)c2csc(n2)-c2ccc(-c3nc(NC(=O)CC[C@H](CC(=O)O)C(=O)O)cs3)nc2-c2csc(n2)-c2csc(n2)[C@H]([C@@H](O)c2ccccc2)NC(=O)CNC(=O)c2nc(sc2COC)[C@H](C(C)C)NC(=O)c2nc1sc2C,4,30,> 32,8,4,8
CNC(=O)C[C@@H]1NC(=O)c2csc(n2)-c2ccc(-c3nc(N(CCCCC(=O)O)C(=O)NCCCC(=O)O)cs3)nc2-c2csc(n2)-c2csc(n2)[C@H]([C@@H](O)c2ccccc2)NC(=O)CNC(=O)c2nc(sc2COC)[C@H](C(C)C)NC(=O)c2nc1sc2C,4,30,> 32,32,> 32,> 32
CNC(=O)C[C@@H]1NC(=O)c2csc(n2)-c2ccc(-c3nc(N(CCCC(CCCCCCC(=O)O)C(=O)O)C(=O)O[C@H]4CC[C@H](C(=O)O)CC4)cs3)nc2-c2csc(n2)-c2csc(n2)[C@H]([C@@H](O)c2ccccc2)NC(=O)CNC(=O)c2nc(sc2COC)[C@H](C(C)C)NC(=O)c2nc1sc2C (stereo not given in full),0.06,50,1,1,0.25,0.5
CNC(=O)C[C@@H]1NC(=O)c2csc(n2)-c2ccc(-c3nc(N(CCCCC(=O)O)C(=O)C[C@H]4CC[C@H](C(=O)O)CC4)cs3)nc2-c2csc(n2)-c2csc(n2)[C@H]([C@@H](O)c2ccccc2)NC(=O)CNC(=O)c2nc(sc2COC)[C@H](C(C)C)NC(=O)c2nc1sc2C,0.25,30,32,4,8,> 32
CNC(=O)C[C@@H]1NC(=O)c2csc(n2)-c2ccc(-c3nc(N(CCCCC(=O)O)C(=O)N4CCC(C(=O)O)CC4)cs3)nc2-c2csc(n2)-c2csc(n2)[C@H]([C@@H](O)c2ccccc2)NC(=O)CNC(=O)c2nc(sc2COC)[C@H](C(C)C)NC(=O)c2nc1sc2C,> 4,30,> 32,> 32,> 32,> 32
CNC(=O)C[C@@H]1NC(=O)c2csc(n2)-c2ccc(-c3nc(N(CCCCC(=O)O)C(=O)OC4CC(C(=O)O)C4)cs3)nc2-c2csc(n2)-c2csc(n2)[C@H]([C@@H](O)c2ccccc2)NC(=O)CNC(=O)c2nc(sc2COC)[C@H](C(C)C)NC(=O)c2nc1sc2C (stereo not given in full),0.03,67,2,0.5,0.25,0.25
CNC(=O)C[C@@H]1NC(=O)c2csc(n2)-c2ccc(-c3nc(N(CCCCC(=O)O)C(=O)OCc4ccc(C(=O)O)cn4)cs3)nc2-c2csc(n2)-c2csc(n2)[C@H]([C@@H](O)c2ccccc2)NC(=O)CNC(=O)c2nc(sc2COC)[C@H](C(C)C)NC(=O)c2nc1sc2C,0.125,67,4,2,1,1
CNC(=O)C[C@@H]1NC(=O)c2csc(n2)-c2ccc(-c3nc(N(CCCC(=O)O)C(=O)c4ccc(C(=O)O)cn4)cs3)nc2-c2csc(n2)-c2csc(n2)[C@H]([C@@H](O)c2ccccc2)NC(=O)CNC(=O)c2nc(sc2COC)[C@H](C(C)C)NC(=O)c2nc1sc2C,4,30,> 32,32,16,32
CNC(=O)C[C@@H]1NC(=O)c2csc(n2)-c2ccc(-c3nc(N(CCCCC(=O)O)C(=O)OC(CCCCC(=O)O)CCC(=O)O)cs3)nc2-c2csc(n2)-c2csc(n2)[C@H]([C@@H](O)c2ccccc2)NC(=O)CNC(=O)c2nc(sc2COC)[C@H](C(C)C)NC(=O)c2nc1sc2C (stereo not given in full),2,50,> 32,32,16,32
CNC(=O)C[C@@H]1NC(=O)c2csc(n2)-c2ccc(-c3nc(N(CCCC(=O)O)C(=O)CCCCC(=O)O)cs3)nc2-c2csc(n2)-c2csc(n2)[C@H]([C@@H](O)c2ccccc2)NC(=O)CNC(=O)c2nc(sc2COC)[C@H](C(C)C)NC(=O)c2nc1sc2C,2,30,> 32,16,32,32
CNC(=O)C[C@@H]1NC(=O)c2csc(n2)-c2ccc(-c3nc(N(CC(CC(=O)O)OC)C(=O)O[C@H]4CC[C@H](C(=O)O)CC4)cs3)nc2-c2csc(n2)-c2csc(n2)[C@H]([C@@H](O)c2ccccc2)NC(=O)CNC(=O)c2nc(sc2COC)[C@H](C(C)C)NC(=O)c2nc1sc2C (stereo not given in full),0.06,67,4,1,1,1
CNC(=O)C[C@@H]1NC(=O)c2csc(n2)-c2ccc(-c3nc(N(CCCCC(CCC(=O)O)C(=O)O)C(=O)O[C@H]4CC[C@H](C(=O)O)CC4)cs3)nc2-c2csc(n2)-c2csc(n2)[C@H]([C@@H](O)c2ccccc2)NC(=O)CNC(=O)c2nc(sc2COC)[C@H](C(C)C)NC(=O)c2nc1sc2C (stereo not given in full),0.25,50,8,16,8,8
CNC(=O)C[C@@H]1NC(=O)c2csc(n2)-c2ccc(-c3nc(N(CCCCC(=O)O)C(=O)OCC(CCCCC(=O)O)CC(=O)O)cs3)nc2-c2csc(n2)-c2csc(n2)[C@H]([C@@H](O)c2ccccc2)NC(=O)CNC(=O)c2nc(sc2COC)[C@H](C(C)C)NC(=O)c2nc1sc2C (stereo not given in full),1,50,32,8,8,8
CNC(=O)C[C@@H]1NC(=O)c2csc(n2)-c2ccc(-c3nc(N(CCCCC(=O)O)C(=O)[C@H]4CC[C@H](C(=O)O)CC4)cs3)nc2-c2csc(n2)-c2csc(n2)[C@H]([C@@H](O)c2ccccc2)NC(=O)CNC(=O)c2nc(sc2COC)[C@H](C(C)C)NC(=O)c2nc1sc2C,2,30,> 32,16,32,> 32
CNC(=O)C[C@@H]1NC(=O)c2csc(n2)-c2ccc(-c3nc(N(C)C(=O)CCCC(=O)O)cs3)nc2-c2csc(n2)-c2csc(n2)[C@H]([C@@H](O)c2ccccc2)NC(=O)CNC(=O)c2nc(sc2COC)[C@H](C(C)C)NC(=O)c2nc1sc2C,–,30,> 64,2,2,4
